Compound activity as filed in PubChem BioAssay.
In the library only some 9% were active in any assay of this set; here they are far more common.
mHtt clearance = clearance of mutant huntingtin inclusions, primary screen, imaging, HeLa Exon1htt(103Q)mCFP, confocal imaging; aggregate imaging; zero = plate's median compound well; inhibition, % at 1.5 µM; 0.42% of 47,000 active; AID 853, 2007;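 active means inhibition of aggregate fluorescence above about 70%, also judged a hit by eye on the cell image, limit read from the data, passing the limit was not always enough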;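 further: cells exposed to compound for three days before fixation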
D1 allo mod = D1 CRE-luciferase signal change, two-sided – cell-based, HEK293 D1, dopamine EC30, D1 allosteric modulator project, primary screen; AID 641, 2007; 5.9% of 58,000 active; B-score at 10 µM; D(1A) dopamine receptor (Homo sapiens), P21728; dopamine EC30 potentiation; actives deviate in either direction;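 active means luminescence count or its row- and column-corrected plate score outside the 99.7% band of the plate's sample wells, on either side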
Target sequence (P21728 whole entry, looked up): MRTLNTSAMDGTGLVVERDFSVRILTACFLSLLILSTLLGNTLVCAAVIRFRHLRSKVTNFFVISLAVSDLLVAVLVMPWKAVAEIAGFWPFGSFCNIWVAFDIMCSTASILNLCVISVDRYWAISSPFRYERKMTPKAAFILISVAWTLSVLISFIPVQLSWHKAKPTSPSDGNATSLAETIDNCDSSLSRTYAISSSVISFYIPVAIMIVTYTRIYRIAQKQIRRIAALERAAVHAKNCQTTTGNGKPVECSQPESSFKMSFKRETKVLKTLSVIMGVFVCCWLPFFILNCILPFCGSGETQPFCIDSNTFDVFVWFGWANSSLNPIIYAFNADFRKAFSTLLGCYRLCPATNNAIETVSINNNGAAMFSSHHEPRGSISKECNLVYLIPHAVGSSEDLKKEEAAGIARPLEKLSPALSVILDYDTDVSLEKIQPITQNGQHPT
M1 antagonist = antagonists of rat M1 muscarinic receptor; 3.4% of 64,000 active; B-score at 10 µM; CHO-M1 cells, Fluo-4 calcium, ACh EC80 antagonist mode; hits give low values; Muscarinic acetylcholine receptor M1 (Rattus norvegicus), P08482;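 active means calcium fluorescence response, raw or row-and-column corrected B-score, differing from the plate sample mean either way at a set confidence level, mostly lower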
M1 ag = M1 muscarinic receptor agonists, primary screen, CHO-M1 cells, Fluo-4 calcium, agonist mode | B-score at 10 µM | AID 626, 2007 | 3% of 64,000 active | Fluo-4 calcium fluorescence; hits give high values | Muscarinic acetylcholine receptor M1;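 active means fluorescence rise, raw or as B-score row- and column-corrected plate score, outside the 99.7% band of its plate's samples, either direction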
AP ELISA ortho = alternative complement pathway inhibitors, primary screen, biochemical, ELISA, human serum, orthogonally pooled compounds. LPS-coated ELISA, C3 deposition; tested in compound mixtures. inhibition, % at 5 µM. 0.08% of 62,000 active. AID 1235, 2008;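 active means inhibition above 30% in each of the two pooled mixtures holding the compound, so the lower value exceeds 30%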
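Medium: diluted human serum in Mg2+-EGTA GVB++. Assay system: human serum complement alternative pathway, C3 deposition onto LPS. Also added: Plate-bound LPS. Technique: Anti-C3 ELISA, OD 450 nm. Measure: percent inhibition. Incubation: 1 h at 37 °C. Dosing: 5 µM each compound, pools of ten, 50 µM per pool.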
D1 PAM confirm = D1 receptor positive allosteric modulators, retest, confirmation, cell-based, HEK293 D1, CRE-luciferase, duplicate; shares compounds with D1 allo mod; dopamine EC30 potentiation; hits give high values; luminescence at 10 µM; 88% of 2,200 active;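 active means luminescence in either of two replicates above the same-plate mean plus 3 SD of the low-dose dopamine control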
D1 no dopamine = D1 receptor agonism without dopamine, confirmation, mechanism study for D1 allosteric modulator project, cell-based, HEK293 D1, CRE-luciferase, secondary assay 1 | shares compounds with D1 allo mod | AID 646, 2007 | luminescence, no dopamine; hits give high values | luminescence at 10 µM | 0.8% of 1,900 active; in the data active means luminescence above about 3900
Isoprot counter = isoproterenol response counter-screen activity for D1 modulators | shares compounds with D1 allo mod | HEK293 D1 CRE-luciferase, isoproterenol EC30 counter-screen | calls only at 10 µM | 63% of 2,200 active;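 active means luminescence in either replicate above plate mean of wells with a partly effective reference agonist dose plus 3 SD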;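 further: isoproterenol raises cAMP through native beta-adrenoceptor Gs so signal bypasses D1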
Numbers stand for hits; . = inactive; / = no result given; + = active, no number.

SMILES	mHtt clearance	D1 allo mod	M1 antagonist	M1 ag	AP ELISA ortho	D1 PAM confirm	D1 no dopamine	Isoprot counter
Cc1noc(C)c1S(=O)(=O)N1CCCC(C(=O)NCc2ccccn2)C1 (centres undefined)	/	4.2	.	.	.	6380	.	.
O=C(CCn1c(=S)[nH]c2cc3c(cc2c1=O)OCO3)N1CCN(c2ccccn2)CC1	/	.	.	.	.	/	/	/
Nc1nnc(SCc2ccc(Cl)cc2)s1	.	/	/	/	/	/	/	/
COc1cccc(Nc2nc(N)nc(C(F)(F)F)n2)c1	/	11	.	.	.	14320	.	+
COc1ccc(C2SCC(=O)N2c2c(C)n(C)n(-c3ccccc3)c2=O)cc1OC (centres undefined)	.	/	/	/	/	/	/	/
